In ChEMBL document CHEMBL5696442, “Discovery of type II inhibitors of TGFβ-activated kinase 1 (TAK1) and mitogen-activated protein kinase kinase kinase kinase 2 (MAP4K2)” (J Med Chem, 2015) one finds inhibition data, which are given here for 4 compounds.

Assay [1] in a line: Inhibition of p70S6K ATP Loop labeling site harbouring GGYGKVFQVR in human A-375 cells at 5 uM by KiNativ Profiling analysis relative to control. As to conditions: condition cancer.
The target of assay [2] is TRAF2 and NCK-interacting protein kinase (Homo sapiens) (UniProt Q9UKE5). Kind of assay: Inhibition of ZC2/TNIK Lys1 labeling site in human A-375 cells at 0.05 uM by KiNativ Profiling analysis relative to control. The class given is cell-based.
Chain of TRAF2 and NCK-interacting protein kinase (Homo sapiens) (Q9UKE5 whole entry, looked up): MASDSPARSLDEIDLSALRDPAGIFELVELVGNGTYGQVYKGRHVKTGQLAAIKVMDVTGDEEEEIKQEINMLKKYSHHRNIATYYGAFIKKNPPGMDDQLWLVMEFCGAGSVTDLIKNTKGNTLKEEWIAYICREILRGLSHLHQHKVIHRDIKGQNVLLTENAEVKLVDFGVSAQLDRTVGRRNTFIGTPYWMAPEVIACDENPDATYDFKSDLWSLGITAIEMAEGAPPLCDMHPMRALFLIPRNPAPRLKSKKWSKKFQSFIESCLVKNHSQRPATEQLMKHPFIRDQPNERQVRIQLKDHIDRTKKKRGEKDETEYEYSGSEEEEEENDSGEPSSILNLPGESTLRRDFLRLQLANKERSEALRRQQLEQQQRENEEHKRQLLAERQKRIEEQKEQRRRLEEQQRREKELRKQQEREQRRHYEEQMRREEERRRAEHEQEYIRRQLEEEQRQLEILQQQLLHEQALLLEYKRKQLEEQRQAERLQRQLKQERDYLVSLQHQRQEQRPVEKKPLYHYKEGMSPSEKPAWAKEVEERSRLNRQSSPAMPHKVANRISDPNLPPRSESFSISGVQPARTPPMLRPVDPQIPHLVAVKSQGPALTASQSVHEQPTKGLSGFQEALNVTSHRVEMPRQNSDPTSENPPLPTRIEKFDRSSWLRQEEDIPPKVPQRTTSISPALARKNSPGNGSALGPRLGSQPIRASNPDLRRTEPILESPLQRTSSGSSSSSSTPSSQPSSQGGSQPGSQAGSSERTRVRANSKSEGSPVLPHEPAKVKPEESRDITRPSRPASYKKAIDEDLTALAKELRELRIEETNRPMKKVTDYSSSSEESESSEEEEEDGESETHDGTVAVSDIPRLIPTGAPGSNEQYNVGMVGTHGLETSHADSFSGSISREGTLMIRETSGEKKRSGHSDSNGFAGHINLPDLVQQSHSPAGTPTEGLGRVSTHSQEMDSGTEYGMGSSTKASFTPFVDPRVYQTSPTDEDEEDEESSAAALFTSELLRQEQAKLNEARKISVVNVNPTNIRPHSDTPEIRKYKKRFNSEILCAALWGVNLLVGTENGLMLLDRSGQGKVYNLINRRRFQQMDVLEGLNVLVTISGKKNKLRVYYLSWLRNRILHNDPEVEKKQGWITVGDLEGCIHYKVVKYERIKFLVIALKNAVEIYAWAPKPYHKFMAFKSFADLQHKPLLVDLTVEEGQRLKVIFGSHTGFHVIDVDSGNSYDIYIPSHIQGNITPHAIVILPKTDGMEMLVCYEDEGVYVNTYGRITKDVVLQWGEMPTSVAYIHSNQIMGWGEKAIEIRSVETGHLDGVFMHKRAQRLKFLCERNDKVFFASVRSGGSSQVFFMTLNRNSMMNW
Assay [3] has as its target Serine/threonine-protein kinase 24 (Homo sapiens) (UniProt Q9Y6E0). Nature of the assay: Inhibition of MST3 Lys2 labeling site harbouring DIKAANVLLSEHGEVK in human A-375 cells at 0.5 uM by KiNativ Profiling analysis relative to control. It is filed as cell-based.
The target in assay [4] is T1, Serine/threonine-protein kinase TBK1 (Homo sapiens) (UniProt Q9UHD2).
T1 sequence (whole entry): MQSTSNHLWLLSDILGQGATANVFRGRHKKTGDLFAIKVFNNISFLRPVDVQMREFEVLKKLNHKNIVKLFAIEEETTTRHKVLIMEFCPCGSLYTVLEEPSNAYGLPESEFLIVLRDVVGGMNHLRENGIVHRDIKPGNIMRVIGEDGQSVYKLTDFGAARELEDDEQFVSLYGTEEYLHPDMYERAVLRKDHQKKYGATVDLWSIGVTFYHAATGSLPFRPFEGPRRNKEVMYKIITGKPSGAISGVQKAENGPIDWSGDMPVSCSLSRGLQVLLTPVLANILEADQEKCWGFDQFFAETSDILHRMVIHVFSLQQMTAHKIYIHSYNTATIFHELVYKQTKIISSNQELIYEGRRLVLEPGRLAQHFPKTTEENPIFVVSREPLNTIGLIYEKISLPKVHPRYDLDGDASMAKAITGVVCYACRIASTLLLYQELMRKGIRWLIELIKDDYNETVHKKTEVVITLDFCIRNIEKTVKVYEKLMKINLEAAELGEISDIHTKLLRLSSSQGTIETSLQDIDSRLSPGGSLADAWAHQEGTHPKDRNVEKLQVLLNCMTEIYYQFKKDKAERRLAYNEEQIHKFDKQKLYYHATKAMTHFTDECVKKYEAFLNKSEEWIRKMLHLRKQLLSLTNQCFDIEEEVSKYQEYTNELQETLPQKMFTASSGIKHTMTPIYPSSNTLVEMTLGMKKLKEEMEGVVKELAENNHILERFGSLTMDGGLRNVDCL
Kind of assay: Inhibition of TBK1 Lys1 labeling site in human A-375 cells at 5 uM by KiNativ Profiling analysis relative to control. It is filed as cell-based.

The target in assay [5] is DNA-PK/Ku70/Ku85 (Homo sapiens) (UniProt P78527+P12956+P13010). Kind of assay: Inhibition of DNAPK ATP labeling site harbouring GHDEREHPFLVKGGEDLR in human A-375 cells at 0.5 uM by KiNativ Profiling analysis relative to control. The class given is cell-based. In short, it runs like this: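 Live A375 melanoma cells were treated with compound at 0.5 or 5 μM, then lysed. Lysates were labeled with a lysine-reactive ATP or ADP-biotin probe. The read-out was protection of each kinase probe-labeling site from labeling, relative to control.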

Assay [6] has as its target Serine/threonine-protein kinase VRK2 (Homo sapiens) (UniProt Q86Y07). Nature of the assay: Inhibition of VRK2 Lys2 labeling site in human A-375 cells at 5 uM by KiNativ Profiling analysis relative to control. It is filed as cell-based.
Assay [7] has as its target Tyrosine-protein kinase Fer (Homo sapiens, UniProt P16591). Nature of the assay: Inhibition of FER Lys1 labeling site harbouring DKTSVAVKTCKEDLPQELK in human A-375 cells at 5 uM by KiNativ Profiling analysis relative to control. The class given is cell-based.
Assay [8] deals with Protein kinase C alpha type (Homo sapiens) (UniProt P17252). Nature of the assay: Inhibition of PKCa Lys2 labeling site in human A-375 cells at 5 uM by KiNativ Profiling analysis relative to control. It is filed as cell-based.
Assay [9] has as its target Tyrosine-protein kinase Yes (Homo sapiens) (UniProt P07947). Kind of assay: Inhibition of YES ACT labeling site in human A-375 cells at 0.5 uM by KiNativ Profiling analysis relative to control. The class given is cell-based.
In assay [10] the target is Proto-oncogene tyrosine-protein kinase Src (Homo sapiens, UniProt P12931). Kind of assay: Inhibition of SRC Lys1 labeling site in human A-375 cells at 5 uM by KiNativ Profiling analysis relative to control. It is filed as cell-based.
Chain of Proto-oncogene tyrosine-protein kinase Src (P12931 2-536 limits assumed): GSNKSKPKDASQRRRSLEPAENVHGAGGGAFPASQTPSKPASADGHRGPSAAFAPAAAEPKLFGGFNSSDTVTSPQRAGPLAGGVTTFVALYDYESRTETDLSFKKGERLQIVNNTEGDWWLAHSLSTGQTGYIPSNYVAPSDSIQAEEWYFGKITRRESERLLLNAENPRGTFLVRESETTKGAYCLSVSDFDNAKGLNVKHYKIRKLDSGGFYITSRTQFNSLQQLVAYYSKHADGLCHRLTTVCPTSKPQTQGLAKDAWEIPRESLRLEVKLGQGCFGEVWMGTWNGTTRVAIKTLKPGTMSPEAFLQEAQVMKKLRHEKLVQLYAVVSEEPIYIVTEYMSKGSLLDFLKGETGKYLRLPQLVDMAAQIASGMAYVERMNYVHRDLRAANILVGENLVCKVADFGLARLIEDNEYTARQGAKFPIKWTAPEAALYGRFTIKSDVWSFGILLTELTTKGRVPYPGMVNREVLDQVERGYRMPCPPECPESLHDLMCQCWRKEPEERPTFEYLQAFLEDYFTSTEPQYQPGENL
Assay [11] concerns the target T2, Mitogen-activated protein kinase 13 (Homo sapiens) (UniProt O15264).
T2 sequence (whole entry): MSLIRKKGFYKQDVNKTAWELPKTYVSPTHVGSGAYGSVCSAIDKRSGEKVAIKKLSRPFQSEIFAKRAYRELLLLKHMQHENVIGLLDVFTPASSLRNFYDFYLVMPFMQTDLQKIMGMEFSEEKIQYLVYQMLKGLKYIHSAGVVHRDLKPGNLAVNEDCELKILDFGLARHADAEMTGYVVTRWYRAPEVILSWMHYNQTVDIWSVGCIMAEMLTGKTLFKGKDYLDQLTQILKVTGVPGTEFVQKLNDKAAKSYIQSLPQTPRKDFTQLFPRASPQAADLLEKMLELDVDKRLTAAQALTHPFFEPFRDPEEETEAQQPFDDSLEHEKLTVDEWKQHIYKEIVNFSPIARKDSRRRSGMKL
Kind of assay: Inhibition of p38delta Lys2 labeling site in human Huh-7 cell lysate at 1 uM by KiNativ Profiling analysis relative to control. It is filed as subcellular.

Chain of Tyrosine-protein kinase Yes (Homo sapiens) (P07947 2-543 limits assumed): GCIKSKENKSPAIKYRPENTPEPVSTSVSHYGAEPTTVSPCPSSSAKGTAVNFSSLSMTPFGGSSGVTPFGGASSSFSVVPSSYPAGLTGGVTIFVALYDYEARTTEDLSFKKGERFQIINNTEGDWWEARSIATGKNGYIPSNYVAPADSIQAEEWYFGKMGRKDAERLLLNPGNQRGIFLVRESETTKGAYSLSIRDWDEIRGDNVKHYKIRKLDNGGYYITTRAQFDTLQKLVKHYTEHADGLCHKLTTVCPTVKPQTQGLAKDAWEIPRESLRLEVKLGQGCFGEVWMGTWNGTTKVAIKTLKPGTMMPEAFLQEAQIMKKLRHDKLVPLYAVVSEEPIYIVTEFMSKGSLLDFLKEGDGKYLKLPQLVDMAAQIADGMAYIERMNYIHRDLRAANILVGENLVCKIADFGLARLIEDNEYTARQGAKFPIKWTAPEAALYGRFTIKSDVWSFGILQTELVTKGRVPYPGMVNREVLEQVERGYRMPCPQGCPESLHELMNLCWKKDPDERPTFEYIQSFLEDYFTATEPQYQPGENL
Chain of Tyrosine-protein kinase Fer (P16591 whole entry, looked up): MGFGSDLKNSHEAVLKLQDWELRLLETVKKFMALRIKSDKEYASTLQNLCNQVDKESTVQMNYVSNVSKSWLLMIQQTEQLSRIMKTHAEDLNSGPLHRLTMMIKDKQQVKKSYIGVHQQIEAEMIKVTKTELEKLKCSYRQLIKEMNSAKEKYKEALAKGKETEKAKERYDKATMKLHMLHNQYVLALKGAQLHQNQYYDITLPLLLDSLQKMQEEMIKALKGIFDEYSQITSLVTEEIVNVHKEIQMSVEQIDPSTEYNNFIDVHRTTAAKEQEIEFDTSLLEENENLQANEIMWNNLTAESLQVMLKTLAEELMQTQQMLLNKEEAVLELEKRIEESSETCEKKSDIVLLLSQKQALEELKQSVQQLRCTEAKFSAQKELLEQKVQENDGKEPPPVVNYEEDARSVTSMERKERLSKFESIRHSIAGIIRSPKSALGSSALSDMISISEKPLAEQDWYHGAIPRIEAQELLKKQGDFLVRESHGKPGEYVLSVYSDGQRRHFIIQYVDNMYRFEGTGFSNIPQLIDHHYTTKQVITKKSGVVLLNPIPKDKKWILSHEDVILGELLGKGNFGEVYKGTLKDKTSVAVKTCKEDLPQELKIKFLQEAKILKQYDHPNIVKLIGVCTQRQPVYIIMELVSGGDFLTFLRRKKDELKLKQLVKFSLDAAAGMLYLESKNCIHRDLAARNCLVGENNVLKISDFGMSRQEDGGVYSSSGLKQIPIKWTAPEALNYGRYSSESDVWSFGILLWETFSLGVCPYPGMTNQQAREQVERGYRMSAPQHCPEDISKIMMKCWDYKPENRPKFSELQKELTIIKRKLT
Chain of Serine/threonine-protein kinase 24 (Homo sapiens) (Q9Y6E0 whole entry, looked up): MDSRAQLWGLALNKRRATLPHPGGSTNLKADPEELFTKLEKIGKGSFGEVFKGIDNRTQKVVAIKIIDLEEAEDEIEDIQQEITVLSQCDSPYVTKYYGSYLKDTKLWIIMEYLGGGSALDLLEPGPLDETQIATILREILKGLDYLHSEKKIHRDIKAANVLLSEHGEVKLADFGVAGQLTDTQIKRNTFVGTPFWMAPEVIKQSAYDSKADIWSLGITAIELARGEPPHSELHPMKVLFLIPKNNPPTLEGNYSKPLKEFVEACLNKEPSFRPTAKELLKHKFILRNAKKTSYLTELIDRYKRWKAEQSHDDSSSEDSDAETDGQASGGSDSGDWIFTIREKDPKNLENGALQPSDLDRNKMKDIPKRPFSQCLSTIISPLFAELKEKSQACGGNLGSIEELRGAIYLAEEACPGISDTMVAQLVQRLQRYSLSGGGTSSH
Chain of Serine/threonine-protein kinase VRK2 (Homo sapiens) (Q86Y07 whole entry): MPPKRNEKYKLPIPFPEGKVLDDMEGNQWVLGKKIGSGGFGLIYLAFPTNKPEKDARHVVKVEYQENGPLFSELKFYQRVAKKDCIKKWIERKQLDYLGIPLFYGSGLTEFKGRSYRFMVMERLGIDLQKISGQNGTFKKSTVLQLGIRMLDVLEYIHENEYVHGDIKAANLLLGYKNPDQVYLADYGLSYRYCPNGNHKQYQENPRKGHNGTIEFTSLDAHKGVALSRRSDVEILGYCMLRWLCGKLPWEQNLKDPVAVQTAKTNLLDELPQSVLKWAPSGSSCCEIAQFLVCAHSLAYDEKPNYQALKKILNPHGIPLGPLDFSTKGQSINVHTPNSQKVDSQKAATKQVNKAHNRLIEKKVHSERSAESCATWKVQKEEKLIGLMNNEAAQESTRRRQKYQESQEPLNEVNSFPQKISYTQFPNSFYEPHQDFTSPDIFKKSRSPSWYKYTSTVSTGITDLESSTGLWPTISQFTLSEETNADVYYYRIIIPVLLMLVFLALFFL

Consider `CCN1CCN(Cc2ccc(NC(=O)c3ccc(C)c(/C=C/c4cnc5[nH]ccc5c4OC)c3)cc2C(F)(F)F)CC1`, for which the inhibition (in general, the relative decrease from the control value, in per cent) at 5 µM in assay [1] was -8%. Further, the inhibition in assay [2] turned out to be 57.6%; in assay [3] it was 0.2%; in assay [4] it was 42.7%; in assay [5], 9.6%; in assay [6] it was 21.5%; in assay [7], 80.3%. The inhibition in assay [8] was 50.2%; in assay [9], 72.6%; in assay [10] it was more than 92%.

As for `CNc1cc(Oc2cc(C(=O)Nc3cc(-n4cnc(C)c4)cc(C(F)(F)F)c3)ccc2C)ncn1`, in [11], the inhibition was found to be 5.5%.

As for `CCN1CCN(Cc2ccc(NC(=O)c3ccc(C)c(Oc4ccnc5[nH]ccc45)c3)cc2C(F)(F)F)CC1`, the inhibition at 5 µM in [1] amounted to 14.7%. For the same compound, the inhibition in assay [2] is 42.6%; in assay [3], 1.6%; in [4], 13.2%; in assay [5], 3.6%; in [6] it was 12.7%; in assay [7], 98.1%. The figures for the inhibition in assay [8], in assay [9] and in assay [10] were 51%, 36.5% and more than 92%, respectively.

With `CNc1cc(Oc2cc(C(=O)Nc3cc(N4CCN(C)CC4)cc(C(F)(F)F)c3)ccc2C)ncn1`, in [11], the inhibition was 12.8%.
